Experimental data: ChEMBL document CHEMBL3227958, “A preliminary structure-activity study of the mixed-function oxidase inhibitor 7,8-benzoflavone” (J Med Chem, 1979)

Assays:
[1] = Inhibition of benzo(alpha)pyrene monooxygenase in 3-methylcholanthrene-treated Sprague-Dawley rat liver microsomes using [3H]benzo(alpha)pyrene as substrate after 15 mins by liquid scintillation spectrometry; conditions: read-out: I50
Summary of the method: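 Liver microsomes from male Sprague-Dawley rats (60-80 g) given 3-methylcholanthrene 20 mg/kg ip in corn oil on 2 days, then starved 24 h. Run with 0.200 mg/mL protein, NADPH-generating system and 60 μM [3H]benzo[a]pyrene for 15 min at 37 °C. Hydroxylated products were taken into alkali and counted. I50 came from log concentration vs % activity, with at least four concentrations and triplicates.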

[2] = Inhibition of benzo(alpha)pyrene monooxygenase in phenobarbital-treated Sprague-Dawley rat liver microsomes using [3H]benzo(alpha)pyrene as substrate after 15 mins by liquid scintillation spectrometry; conditions: read-out: I50
Summary of the method: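 Microsomes came from male Sprague-Dawley rats (60-80 g) given phenobarbital 80 mg/kg ip in saline on 3 days, then starved 24 h. The assay used 0.400 mg/mL protein, NADP/glucose 6-phosphate/G6PDH and 60 μM [3H]benzo[a]pyrene for 15 min at 37 °C. Hexane/alkali extraction was followed by scintillation counting, minus an ethanolic-NaOH-treated microsome blank. I50 used ≥4 inhibitor concentrations, log-dose plot, three replicates.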

[3] = test system: benzo(alpha)pyrene monooxygenase; test: Inhibition of benzo(alpha)pyrene monooxygenase in phenobarbital-treated Sprague-Dawley rat liver microsomes using [3H]benzo(alpha)pyrene as substrate at 99 uM after 15 mins by liquid scintillation spectrometry; conditions: liver microsomes from phenobarbital-treated rats, probe [3H]benzo(alpha)pyrene
Summary of the method: (§1)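 Single-concentration change in benzo[a]pyrene oxidation versus solvent controls, using phenobarbital-induced male Sprague-Dawley rat liver microsomes at 0.400 mg/mL protein. Conditions: 60 μM [3H]benzo[a]pyrene, NADPH-generating system, 15 min at 37 °C. Termination used ethanolic NaOH, then hexane extraction and scintillation counting of the lower phase, corrected with an ethanolic-NaOH-treated microsome blank. Three replicates.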

[4] = Stimulation of benzo(alpha)pyrene monooxygenase in phenobarbital-treated Sprague-Dawley rat liver microsomes using [3H]benzo(alpha)pyrene as substrate at 100 uM after 15 mins by liquid scintillation spectrometry; format: ADME; conditions: 0.25 h; summary of the method: as §1
[5] = test system: benzo(alpha)pyrene monooxygenase; test: Inhibition of benzo(alpha)pyrene monooxygenase in 3-methylcholanthrene-treated Sprague-Dawley rat liver microsomes using [3H]benzo(alpha)pyrene as substrate at 100 uM after 15 mins by liquid scintillation spectrometry; conditions: liver microsomes from 3-methylcholanthrene-treated rats, probe [3H]benzo(alpha)pyrene
Summary of the method: (§2)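 Percent inhibition or stimulation was measured at the single stated inhibitor concentration, relative to solvent-only controls. Hepatic microsomes were from 3-methylcholanthrene-pretreated male Sprague-Dawley rats, used at 0.200 mg/mL protein with an NADPH-generating system. Substrate was 60 μM [3H]benzo[a]pyrene, incubated 15 min at 37 °C. The reaction was stopped with NaOH in 80% ethanol, hexane-extracted, and the aqueous phase counted. Triplicate samples.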

[6] = test system: benzo(alpha)pyrene monooxygenase; test: Inhibition of benzo(alpha)pyrene monooxygenase in phenobarbital-treated Sprague-Dawley rat liver microsomes using [3H]benzo(alpha)pyrene as substrate at 100 uM after 15 mins by liquid scintillation spectrometry; conditions: liver microsomes from phenobarbital-treated rats, probe [3H]benzo(alpha)pyrene; summary of the method: as §1
[7] = Stimulation of benzo(alpha)pyrene monooxygenase in phenobarbital-treated Sprague-Dawley rat liver microsomes using [3H]benzo(alpha)pyrene as substrate at 98 uM after 15 mins by liquid scintillation spectrometry; format: ADME; conditions: 0.25 h; summary of the method: as §1
[8] = Stimulation of benzo(alpha)pyrene monooxygenase in phenobarbital-treated Sprague-Dawley rat liver microsomes using [3H]benzo(alpha)pyrene as substrate at 99 uM after 15 mins by liquid scintillation spectrometry; format: ADME; conditions: 0.25 h; summary of the method: as §1
[9] = test system: benzo(alpha)pyrene monooxygenase; test: Inhibition of benzo(alpha)pyrene monooxygenase in 3-methylcholanthrene-treated Sprague-Dawley rat liver microsomes using [3H]benzo(alpha)pyrene as substrate at 99 uM after 15 mins by liquid scintillation spectrometry; conditions: liver microsomes from 3-methylcholanthrene-treated rats, probe [3H]benzo(alpha)pyrene; summary of the method: as §2
[10] = Stimulation of benzo(alpha)pyrene monooxygenase in 3-methylcholanthrene-treated Sprague-Dawley rat liver microsomes using [3H]benzo(alpha)pyrene as substrate at 200 uM after 15 mins by liquid scintillation spectrometry; format: ADME; conditions: 0.25 h; summary of the method: as §2
[11] = Stimulation of benzo(alpha)pyrene monooxygenase in phenobarbital-treated Sprague-Dawley rat liver microsomes using [3H]benzo(alpha)pyrene as substrate at 200 uM after 15 mins by liquid scintillation spectrometry; format: ADME; conditions: 0.25 h; summary of the method: as §1
[12] = test system: benzo(alpha)pyrene monooxygenase; test: Inhibition of benzo(alpha)pyrene monooxygenase in phenobarbital-treated Sprague-Dawley rat liver microsomes using [3H]benzo(alpha)pyrene as substrate at 104 uM after 15 mins by liquid scintillation spectrometry; conditions: liver microsomes from phenobarbital-treated rats, probe [3H]benzo(alpha)pyrene; summary of the method: as §1

| Structure (SMILES) | IC50 [1] | IC50 [2] | also measured |
| --- | --- | --- | --- |
| Nc1cc2c(=O)cc(-c3ccccc3)oc2c2ccccc12 | 31 µM | 82 µM |  |
| O=c1cc(-c2ccc(Cl)cc2)oc2c1ccc1ccccc12 | 13 µM | > 99 µM | inhibition at 0.25 h, 99 µM [3]: 0% |
| COc1ccc(-c2cc(=O)c3ccc4ccccc4c3o2)cc1 | > 100 µM | > 100 µM | inhibition at 0.25 h, 100 µM [6]: 0%; inhibition at 0.25 h, 100 µM [5]: 46% |
| COc1cccc(-c2cc(=O)c3ccc4ccccc4c3o2)c1 | 11 µM | > 98 µM | Activity [7]: 9% |
| O=c1cc(-c2ccc([N+](=O)[O-])cc2)oc2c1ccc1ccccc12 | > 99 µM | > 99 µM | Activity [8]: 33%; inhibition at 0.25 h, 99 µM [9]: 0% |
| O=c1cc(-c2ccccc2)oc2c1cc([N+](=O)[O-])c1ccccc12 | > 200 µM | > 200 µM | Activity [10]: 34%; Activity [11]: 43% |
| O=c1cc(-c2ccccc2)oc2c1cc(Br)c1ccccc12 | > 97 µM | > 97 µM |  |
| COc1ccccc1-c1cc(=O)c2ccc3ccccc3c2o1 | 13 µM | > 100 µM | inhibition at 0.25 h, 100 µM [6]: 34% |
| O=c1cc(-c2cccc([N+](=O)[O-])c2)oc2c1ccc1ccccc12 | > 100 µM | > 100 µM | Activity [4]: 42%; inhibition at 0.25 h, 100 µM [5]: 36% |

Second part, led by results:

| IC50 [1] | IC50 [2] | Structure (SMILES) | also measured |
| --- | --- | --- | --- |
| > 100 µM | > 100 µM | O=c1c(-c2ccccc2)coc2c1ccc1ccccc12 | Activity [4]: 6%; inhibition at 0.25 h, 100 µM [5]: 18% |
| 11 µM | > 100 µM | O=c1cc(-c2ccc3ccccc3c2)oc2c1ccc1ccccc12 | inhibition at 0.25 h, 100 µM [6]: 0% |
| 10 µM | > 100 µM | O=c1cc(-c2ccccc2)oc2c1ccc1ccccc12 [ALPHA-NAPHTHOFLAVONE] | Activity [4]: 21% |
| > 104 µM | > 104 µM | c1ccc(-c2cc3ccc4ccccc4c3o2)cc1 | inhibition at 0.25 h, 104 µM [12]: 34% |
